From PubChem
NPY Y2 blocker – antagonists of human neuropeptide Y receptor Y2. P49146. NPY-Y2 expressing cells, antagonist mode. actives 0.99% (n = 140,000). inhibition, % at 2.7 µM;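 further: 0% = vehicle with agonist challenge and 100% = reference antagonist with challenge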
NPY1 pot ag – potentiators or agonists of human neuropeptide Y receptor Y1 | P25929 | AID 1304 | activation, % at 3.6 µM | NPY-Y1 expressing cells, potentiator/agonist activation | actives 0.37% (n = 220,000); in the data active means activation above about 33%, passing the limit was not always enough;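 further: cells stimulated with NPY at EC10 then isoproterenol at EC100; 0% = low agonist plus stimulus and 100% = saturating agonist plus stimulus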
Target sequence (P25929 whole entry, looked up): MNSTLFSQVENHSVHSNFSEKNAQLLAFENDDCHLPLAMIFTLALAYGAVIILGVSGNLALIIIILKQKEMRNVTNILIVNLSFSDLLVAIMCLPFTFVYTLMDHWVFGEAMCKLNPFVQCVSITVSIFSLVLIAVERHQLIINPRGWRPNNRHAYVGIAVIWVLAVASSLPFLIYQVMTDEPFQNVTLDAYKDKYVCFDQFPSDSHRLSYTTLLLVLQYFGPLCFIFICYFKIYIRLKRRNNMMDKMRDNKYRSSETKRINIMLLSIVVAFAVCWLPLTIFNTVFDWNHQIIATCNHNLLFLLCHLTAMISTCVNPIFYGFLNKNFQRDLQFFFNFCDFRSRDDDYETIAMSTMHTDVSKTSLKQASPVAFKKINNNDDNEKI
NPY-Y2 PAM-ag – potentiators or agonists of human neuropeptide Y receptor Y2 | cells expressing NPY-Y2, potentiator/agonist read-out | activation, % at 3.6 µM | actives 0.45% (n = 220,000) | P49146; in the data active means activation above about 27%;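 further: cells stimulated with NPY near EC25 plus isoproterenol at EC100; 0% = vehicle plus submaximal agonist and 100% = vehicle plus saturating agonist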
NPY Y1 blocker – antagonists of human neuropeptide Y receptor Y1. actives 1% (n = 200,000). HEK293-CNG Y1 cells, membrane potential fluorescence; NPY at EC95, then isoproterenol. P25929. inhibition, % at 3.6 µM;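 active means inhibition above the campaign mean inhibition of all tested compounds plus 3 SD, cut at about 20% in these data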;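 further: 0% = DMSO wells given NPY plus isoproterenol and 100% = isoproterenol alone without NPY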
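Benchmarks – high control isoproterenol alone, low control NPY with isoproterenol · Material – HEK293 Y1/CNG channel cell line · Times – dye 3 h, compound 60 min room temperature, stimulation 45 min · Probe or stimulus – NPY (25 nM), isoproterenol (1 µM), Ro 20-1724 (25 µM) · Evaluation – % inhibition of NPY effect · Signal – fluorescence, membrane potential probe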
NPY1 antag conf – human NPY-Y1 antagonism, confirmation. HEK293-CNG NPY-Y1, membrane potential fluorescence, cAMP; NPY challenge against isoproterenol-raised cAMP. inhibition, % at 3.6 µM. actives 21% (n = 1,200). shares compounds with NPY Y1 blocker; in the data active means inhibition above about 20%;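 further: 0% = vehicle with agonist plus stimulus and 100% = stimulus alone without agonist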
NPY-Y2 antag ct – antagonizes human NPY-Y2, counter-screen to NPY-Y1 antagonists | inhibition, % at 3.6 µM | HEK293 NPY-Y2 CNG membrane potential fluorescence, antagonism; cells given NPY, then isoproterenol | shares compounds with NPY Y1 blocker | actives 28% (n = 1,200);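 further: 0% = DMSO with agonist challenge and 100% = reference antagonist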
* marks the source's active call; other numbers are inactive results; nt = no result shown. An excerpt weighted towards active compounds, which were near 1.8% of everything screened. Unless noted, no stated cut-off is given here; in the data, active means inhibition above about 17%; inactive means the rest.

SMILES	NPY Y2 blocker	NPY1 pot ag	NPY-Y2 PAM-ag	NPY Y1 blocker	NPY1 antag conf	NPY-Y2 antag ct
Cc1cc2oc(C(=O)NCc3ccc4c(c3)OCO4)c(C)c2cc1C	15.1	-73.9	-32.3	27.7*	23.3*	18.4*
CSc1ccccc1NC(=O)CSCc1ccc(Br)cc1	12.2	-23.1	-20.4	26.9*	1.0	4.8
CC(=O)c1ccc(NC(=O)C2CC(=O)N(C(C)C)C2)cc1 (configuration not stated)	nt	16.3	16.1	7.6	nt	nt
CN1C(=O)S/C(=C\c2ccc(-n3cncn3)cc2)C1=O	nt	5.1	-27.5	1.2	nt	nt
COc1cccc(-c2nn(-c3ccccc3)cc2CN(C)Cc2c(C)nc3ccccn23)c1	nt	-55.4	-17.9	23.2*	12.0	15.9
ClC(Cl)(c1nnnn1-c1ccccc1)c1nnnn1-c1ccccc1	1.9	-12.5	0.9	2.2	nt	nt
CCc1nnc(NC(=O)c2ccc(S(=O)(=O)N3CCCCCC3)cc2)s1	-0.2	7.7	2.6	61.4*	-4.0	0.5
COc1ccc(OCC(O)Cn2c(=N)n(CCN3CCOCC3)c3ccccc32)cc1 (configuration not stated)	2.3	-2.6	-4.4	9.2	nt	nt
CC(C)(C)c1cc(NCCCn2ccnc2)n2ncc(-c3ccc(Cl)cc3)c2n1	-4.0	33.1	19.1	-4.4	nt	nt
CCOC(=O)N1CCN(C(=O)c2cn(CC)c3ccc(S(=O)(=O)N4CC(C)CC(C)C4)cc3c2=O)CC1 (configuration not stated)	nt	9.0	2.1	0.5	nt	nt
FC(F)Oc1ccc(-c2csc(=Nc3cccnc3)n2CC2CCCO2)cc1 (configuration not stated)	7.9	-2.8	-6.2	8.9	nt	nt
CNC(=O)CSc1nnc(-c2ccccn2)n1Cc1ccco1	nt	16.2	20.8	nt	nt	nt
CCc1n[nH]c(=S)n1/N=C/c1ccc(N(C)c2ccccc2)cc1	nt	-15.7	-31.8	35.2*	18.0	10.7
COc1ccc(NC(=O)c2ccc(OC(F)F)cc2)cc1Cl	2.6	-13.6	-3.5	6.3	nt	nt
CCOC(=O)C1=NN(c2ccccc2)C2(S1)SC(C(C)=O)=C(C)N2c1ccccc1 (configuration not stated)	6.3	-0.1	-1.8	0.8	nt	nt
CCOc1ccc(C2=Nn3c(nnc3-c3ccccc3OC)SC2)cc1	5.6	-22.9	-31.1	26.4*	6.6	26.9*
CCC(Oc1ccc(C)c(C)c1)C(=O)O (configuration not stated)	5.8	-6.1	-3.2	23.2*	5.5	5.9
CN1C(=O)c2ccc(C(=O)NCc3ccc4c(c3)OCO4)cc2C1=O	3.5	5.9	-16.8	7.8	nt	nt
COc1ccc(C(CC(=O)c2ccc(C)cc2)C(C#N)C#N)cc1OC (configuration not stated)	2.8	-17.7	-13.4	6.3	nt	nt
CCOc1ccc(NC(=O)C(=S)NC2CCCCC2)cc1	nt	15.1	4.2	-0.9	nt	nt
O=C(O)/C=C/C(=O)NC1CC1	nt	-3.3	-6.2	7.8	nt	nt
COc1ccc(-c2n(CC(=O)OC3CC(C)CCC3C(C)C)c3ccccc3[n+]2C)cc1 (configuration not stated)	nt	-94.9	-50.2	150.1*	134.7*	91.3*
CCCCCCCCCCCCCCCC[n+]1cccc2ccccc21	6.7	-5.5	18.5	7.1	nt	nt
COc1ccc(OC)c(CNc2nc3ccccc3n2CCN2CCCCC2)c1	14.5	-19.7	-5.7	32.7*	21.5*	18.0*
CC(C(=O)Nc1c2c(cc3c1CCC3)CCC2)N1CCCC1 (configuration not stated)	9.5	-36.7	-14.8	20.2*	12.6	7.6
SMILES	NPY Y2 blocker	NPY1 pot ag	NPY-Y2 PAM-ag	NPY Y1 blocker	NPY1 antag conf	NPY-Y2 antag ct
CCN1C(=O)c2ccc(C(=O)NCc3ccc4c(c3)OCO4)cc2C1=O	2.8	-24.9	-4.9	25.6*	4.7	7.8
O=c1c2ccccc2nc(SCCN2CCOCC2)n1CCc1ccccc1	nt	-16.5	-15.3	6.7	nt	nt
S=C(NC1CCCCC1)N1CCN(c2ccccn2)CC1	0.8	-8.1	7.8	-1.6	nt	nt
COc1ccc(-c2cc(C(=O)Nc3ccccc3O)c3ccccc3n2)cc1OC	nt	-40.9	-51.6	27.2*	13.9	22.9*
Cc1cc(/C=C2\NC(=S)NC2=O)c(C)n1-c1cccnc1	nt	-25.7	-11.3	nt	nt	nt
O=S(=O)(c1ccccc1)N1CCN=C1SCc1cccc(Cl)c1	3.1	-17.8	-0.8	9.1	nt	nt
C#CCn1c(S(=O)(=O)Cc2ccc(OC)cc2)nc(-c2ccccc2)c1-c1ccccc1	12.2	-4.3	-27.1	20.4*	8.3	4.0
COc1cc(C=O)ccc1OCCOCCOc1ccccc1Cl	2.0	-7.5	1.9	20.5*	2.9	3.9
Cc1csc(NC(=O)CSc2nnc(NC(=O)COc3ccc(Cl)cc3)s2)n1	4.7	2.7	6.8	3.6	nt	nt
CN(C)CC(=O)c1ccc(-c2ccccc2)cc1	3.1	-22.2	-3.7	20.4*	1.6	7.4
CCCCN1Cc2cc(C(=O)c3cc(F)ccc3O)cnc2NC1=O	2.6	-32.9	-2.6	21.7*	0.0	1.5
COc1ccc(CSc2nc3ccccc3c(=O)n2CCCN2CCOCC2)cc1F	nt	-35.0	-21.6	27.6*	14.3	13.8
O=c1[nH]c2c(s1)C(c1ccco1)C1C3CCC(C3)C1S2 (configuration not stated)	3.0	2.1	-1.3	-1.9	nt	nt
O=C(CSCc1nc2ccccc2[nH]1)N1CCN(c2cccc(Cl)c2)CC1	-2.4	-8.3	-17.1	21.2*	4.2	4.3
Cc1ccc(C)c(N2CCN(C(=O)C(Cc3ccccc3)n3cccc3)CC2)c1 (configuration not stated)	12.7	-23.5	-26.7	24.9*	10.7	15.0
COCCn1c(=N)c(C(=O)NCc2ccco2)cc2c(=O)n3ccccc3nc21	9.1	13.4	8.0	9.5	nt	nt
CN1CCN(CCCC(=O)c2ccc(C3CCCC3)cc2)CC1	10.9	-51.4	-10.8	26.3*	10.6	15.5
COc1cc(S(=O)(=O)N2CCN(C(=O)c3ccccc3)CC2)c(OC)cc1Br	nt	13.1	-22.9	-0.1	nt	nt
COc1ccc(-c2nc(NC(=O)C3=NN(c4cccc(C)c4)C(=O)CC3)sc2C)cc1	nt	-1.9	-9.7	5.8	nt	nt
CN(Cc1ccccc1)CC(O)COc1ccc(CNCc2ccc(Cl)s2)cc1 (configuration not stated)	nt	-34.2	-24.2	29.0*	20.3*	29.7*
COc1ccc(CC(=O)Nc2nnc(C(C)C)s2)cc1OC	nt	-6.8	2.2	0.9	nt	nt
Clc1ccc(-n2c(SCc3nc4ccccc4[nH]3)nnc2-c2ccncc2)cc1	3.1	-18.8	-12.5	2.5	nt	nt
CCCCCCC(=O)Nc1nc(C)c(-c2csc(Nc3ccc(Cl)cc3)n2)s1	5.3	9.6	-9.0	24.9*	15.0	3.8
Clc1cccc(OCCN2CCN(CCOc3cccc(Cl)c3)CC2)c1	10.7	-4.8	-3.6	21.1*	4.9	6.5
Cc1cc(N2C(=O)C=CC2=O)c([N+](=O)[O-])cc1C	4.1	-10.1	-6.3	0.6	nt	nt
O=C(Cc1ccccc1)NNC(=O)Nc1cccc(Cl)c1	7.0	11.0	4.1	-2.1	nt	nt
Cn1c(Oc2ccccc2NCc2cccc(Br)c2)cc(=O)n(C)c1=O	4.9	-11.9	-9.0	25.3*	10.9	5.5
O=C(NNc1cccc(Cl)n1)c1ccc(Cl)cc1Cl	-0.8	12.2	-2.6	3.8	nt	nt
Cc1ccc(NC(=O)CSc2nc3ccccc3c(=O)n2CCCC(=O)NCCCN2CCOCC2)cc1C	nt	-10.7	2.1	8.7	nt	nt
